Assay results: ChEMBL document CHEMBL4689842, “EUbOPEN Chemogenomics Library wave 1” (2021)
Several values for one entry are separate records, joined by “and”; a condition that tells them apart may be missing. Identical values can stand only once.

Test system: Fibroblast
Assay: Multiplex assay against human fibroblast
Type: toxicity, cell-based
In short: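 Live cells carried four stains from seeding: Hoechst33342, BioTracker Green Microtubule Cytoskeleton Dye, MitoTracker Red and Annexin V Alexa Fluor 680. They were imaged on a CQ1 microscope at 37°C and 5% CO2 after compound addition. Using CellPathfinder machine-learning gating, cells were split into Hoechst high-intensity objects or normal cells, normal cells into healthy, pyknosed or fragmented nuclei, and pyknosed cells into mitotic or apoptotic; tubulin, mitochondrial-mass and membrane-permeability phenotypes are per cents of healthy-nucleus cells.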

[1] = 12 h, 1 µM, compound concentration 1 uM, replicate 1
[2] = 12 h, 1 µM, compound concentration 1 uM, replicate 2
[3] = 12 h, 10 µM, compound concentration 10 uM, replicate 1
[4] = 12 h, 10 µM, compound concentration 10 uM, replicate 2
[5] = 24 h, 1 µM, compound concentration 1 uM, replicate 1
[6] = 24 h, 1 µM, compound concentration 1 uM, replicate 2
[7] = 24 h, 10 µM, compound concentration 10 uM, replicate 1
[8] = 24 h, 10 µM, compound concentration 10 uM, replicate 2
[9] = 48 h, 1 µM, compound concentration 1 uM, replicate 1
[10] = 48 h, 1 µM, compound concentration 1 uM, replicate 2
[11] = 48 h, 10 µM, compound concentration 10 uM, replicate 1
[12] = 48 h, 10 µM, compound concentration 10 uM, replicate 2

Structure (SMILES): COc1ncc(-c2ccc3nccc(-c4ccnnc4)c3c2)cc1NS(=O)(=O)c1ccc(F)cc1F [OMIPALISIB]
- Population Apoptotic (%) [1]: 57%
- Population Fragmented Nuclei (%) [1]: 21%
- Population Healthy Nuclei (%) [1]: 49%
- Population Hoechst High Intensity Objects (%) [1]: 12%
- Population Membrane Permeable-Phenotype (%) [1]: 28%
- Population Mitochondria Different-Phenotype (%) [1]: 2%
- Population Mitotic Cells (%) [1]: 42%
- Population Normal (%) [1]: 87%
- Population Pyknosed Nuclei (%) [1]: 29%
- Population Tubulin-Different-Phenotype (%) [1]: 51%
- Total Cell Count [1]: 81
- Population Apoptotic (%) [2]: 50%
- Population Fragmented Nuclei (%) [2]: 46%
- Population Healthy Nuclei (%) [2]: 42%
- Population Hoechst High Intensity Objects (%) [2]: 7%
- Population Membrane Permeable-Phenotype (%) [2]: 16%
- Population Mitochondria Different-Phenotype (%) [2]: 16%
- Population Mitotic Cells (%) [2]: 50%
- Population Normal (%) [2]: 92%
- Population Pyknosed Nuclei (%) [2]: 11%
- Population Tubulin-Different-Phenotype (%) [2]: 23%
- Total Cell Count [2]: 51
- Population Apoptotic (%) [3]: 78%
- Population Fragmented Nuclei (%) [3]: 20%
- Population Healthy Nuclei (%) [3]: 38%
- Population Hoechst High Intensity Objects (%) [3]: 18%
- Population Membrane Permeable-Phenotype (%) [3]: 30%
- Population Mitochondria Different-Phenotype (%) [3]: 6%
- Population Mitotic Cells (%) [3]: 21%
- Population Normal (%) [3]: 81%
- Population Pyknosed Nuclei (%) [3]: 41%
- Population Tubulin-Different-Phenotype (%) [3]: 73%
- Total Cell Count [3]: 96
- Population Apoptotic (%) [4]: 65%
- Population Fragmented Nuclei (%) [4]: 33%
- Population Healthy Nuclei (%) [4]: 27%
- Population Hoechst High Intensity Objects (%) [4]: 7%
- Population Membrane Permeable-Phenotype (%) [4]: 11%
- Population Mitochondria Different-Phenotype (%) [4]: 16%
- Population Mitotic Cells (%) [4]: 34%
- Population Normal (%) [4]: 92%
- Population Pyknosed Nuclei (%) [4]: 39%
- Population Tubulin-Different-Phenotype (%) [4]: 22%
- Total Cell Count [4]: 77
- Population Apoptotic (%) [5]: 58%
- Population Fragmented Nuclei (%) [5]: 30%
- Population Healthy Nuclei (%) [5]: 53%
- Population Hoechst High Intensity Objects (%) [5]: 10%
- Population Membrane Permeable-Phenotype (%) [5]: 32%
- Population Mitochondria Different-Phenotype (%) [5]: 2%
- Population Mitotic Cells (%) [5]: 41%
- Population Normal (%) [5]: 89%
- Population Tubulin-Different-Phenotype (%) [5]: 42%
- Total Cell Count [5]: 84
- Population Apoptotic (%) [6]: 33%
- Population Fragmented Nuclei (%) [6]: 43%
- Population Healthy Nuclei (%) [6]: 40%
- Population Hoechst High Intensity Objects (%) [6]: 11%
- Population Membrane Permeable-Phenotype (%) [6]: 24%
- Population Mitochondria Different-Phenotype (%) [6]: 17%
- Population Mitotic Cells (%) [6]: 66%
- Population Normal (%) [6]: 88%
- Population Pyknosed Nuclei (%) [6]: 16%
- Population Tubulin-Different-Phenotype (%) [6]: 37%
- Total Cell Count [6]: 50
- Population Apoptotic (%) [7]: 66%
- Population Fragmented Nuclei (%) [7]: 25%
- Population Healthy Nuclei (%) [7]: 49%
- Population Hoechst High Intensity Objects (%) [7]: 20%
- Population Membrane Permeable-Phenotype (%) [7]: 31%
- Population Mitochondria Different-Phenotype (%) [7]: 11%
- Population Mitotic Cells (%) [7]: 33%
- Population Normal (%) [7]: 79%
- Population Pyknosed Nuclei (%) [7]: 25%
- Population Tubulin-Different-Phenotype (%) [7]: 80%
- Total Cell Count [7]: 89
- Population Apoptotic (%) [8]: 80%
- Population Fragmented Nuclei (%) [8]: 27%
- Population Healthy Nuclei (%) [8]: 22%
- Population Hoechst High Intensity Objects (%) [8]: 11%
- Population Membrane Permeable-Phenotype (%) [8]: 35%
- Population Mitochondria Different-Phenotype (%) [8]: 28%
- Population Mitotic Cells (%) [8]: 20%
- Population Normal (%) [8]: 88%
- Population Pyknosed Nuclei (%) [8]: 49%
- Population Tubulin-Different-Phenotype (%) [8]: 42%
- Total Cell Count [8]: 81
- Population Apoptotic (%) [9]: 42%
- Population Fragmented Nuclei (%) [9]: 40%
- Population Healthy Nuclei (%) [9]: 48%
- Population Hoechst High Intensity Objects (%) [9]: 16%
- Population Membrane Permeable-Phenotype (%) [9]: 21%
- Population Mitochondria Different-Phenotype (%) [9]: 12%
- Population Mitotic Cells (%) [9]: 57%
- Population Normal (%) [9]: 83%
- Population Pyknosed Nuclei (%) [9]: 10%
- Population Tubulin-Different-Phenotype (%) [9]: 37%
- Total Cell Count [9]: 79
- Population Apoptotic (%) [10]: 0%
- Population Fragmented Nuclei (%) [10]: 47%
- Population Healthy Nuclei (%) [10]: 52%
- Population Hoechst High Intensity Objects (%) [10]: 13%
- Population Membrane Permeable-Phenotype (%) [10]: 35%
- Population Mitochondria Different-Phenotype (%) [10]: 3%
- Population Mitotic Cells (%) [10]: 0%
- Population Normal (%) [10]: 86%
- Population Pyknosed Nuclei (%) [10]: 0%
- Population Tubulin-Different-Phenotype (%) [10]: 53%
- Total Cell Count [10]: 61
- Population Apoptotic (%) [11]: 63%
- Population Fragmented Nuclei (%) [11]: 34%
- Population Healthy Nuclei (%) [11]: 50%
- Population Hoechst High Intensity Objects (%) [11]: 17%
- Population Membrane Permeable-Phenotype (%) [11]: 31%
- Population Mitochondria Different-Phenotype (%) [11]: 14%
- Population Mitotic Cells (%) [11]: 36%
- Population Normal (%) [11]: 82%
- Population Pyknosed Nuclei (%) [11]: 15%
- Population Tubulin-Different-Phenotype (%) [11]: 82%
- Total Cell Count [11]: 85
- Population Apoptotic (%) [12]: 0%
- Population Fragmented Nuclei (%) [12]: 33%
- Population Healthy Nuclei (%) [12]: 65%
- Population Hoechst High Intensity Objects (%) [12]: 12%
- Population Membrane Permeable-Phenotype (%) [12]: 20%
- Population Mitochondria Different-Phenotype (%) [12]: 8%
- Population Mitotic Cells (%) [12]: 100%
- Population Normal (%) [12]: 87%
- Population Pyknosed Nuclei (%) [12]: 1%
- Population Tubulin-Different-Phenotype (%) [12]: 93%
- Total Cell Count [12]: 86

Structure (SMILES): Cn1cncc1[C@@](O)(COc1ccc(C#N)cc1-c1ccc(OC(F)(F)F)cc1)c1ccc(C#N)cc1 [A-108]
- Population Apoptotic (%) [3]: 53% and 83%
- Population Fragmented Nuclei (%) [3]: 39% and 19%
- Population Healthy Nuclei (%) [3]: 44% and 66%
- Population Hoechst High Intensity Objects (%) [3]: 15% and 12%
- Population Membrane Permeable-Phenotype (%) [3]: 23% and 8%
- Population Mitochondria Different-Phenotype (%) [3]: 20% and 7%
- Population Mitotic Cells (%) [3]: 46% and 16%
- Population Normal (%) [3]: 84% and 87%
- Population Pyknosed Nuclei (%) [3]: 15% and 14%
- Total Cell Count [3]: 192 and 337
- Population Apoptotic (%) [4]: 42% and 57%
- Population Fragmented Nuclei (%) [4]: 52% and 61%
- Population Healthy Nuclei (%) [4]: 34% and 26%
- Population Hoechst High Intensity Objects (%) [4]: 32%
- Population Membrane Permeable-Phenotype (%) [4]: 0% and 5%
- Population Mitotic Cells (%) [4]: 57% and 42%
- Population Normal (%) [4]: 67%
- Population Pyknosed Nuclei (%) [4]: 12% and 11%
- Population Tubulin-Different-Phenotype (%) [4]: 26% and 52%
- Total Cell Count [4]: 82 and 94
- Population Apoptotic (%) [7]: 54% and 58%
- Population Fragmented Nuclei (%) [7]: 40% and 16%
- Population Healthy Nuclei (%) [7]: 47% and 69%
- Population Hoechst High Intensity Objects (%) [7]: 11% and 16%
- Population Membrane Permeable-Phenotype (%) [7]: 3% and 7%
- Population Mitotic Cells (%) [7]: 45% and 41%
- Population Normal (%) [7]: 88% and 83%
- Population Pyknosed Nuclei (%) [7]: 14%
- Total Cell Count [7]: 216 and 318
- Population Apoptotic (%) [8]: 50% and 62%
- Population Fragmented Nuclei (%) [8]: 50%
- Population Healthy Nuclei (%) [8]: 43% and 37%
- Population Hoechst High Intensity Objects (%) [8]: 29% and 21%
- Population Membrane Permeable-Phenotype (%) [8]: 14% and 16%
- Population Mitochondria Different-Phenotype (%) [8]: 66% and 28%
- Population Mitotic Cells (%) [8]: 50% and 37%
- Population Normal (%) [8]: 70% and 78%
- Population Pyknosed Nuclei (%) [8]: 6% and 11%
- Population Tubulin-Different-Phenotype (%) [8]: 37% and 52%
- Total Cell Count [8]: 88 and 85
